The values below come from ChEMBL document CHEMBL1136410, “Design, synthesis, and biological evaluation of angiogenesis inhibitors: aromatic enone and dienone analogues of curcumin” (2003).

Structures are written as SMILES.

Assay [1] can be described thus: In vitro percent inhibition of […] murine endothelial cell proliferation garnered from C57BL/6 mice infected with ectotropic virus at 3 ug/mL. In kind it is functional. Conditions: Mus musculus. In a few lines:
(§1)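 SVR cells (C57BL/6 murine endothelial cells immortalized with SV40 large T and activated H-ras) plated at 10,000/well on gelatinized wells. Grown 24 h at 37 °C, 10% CO2, in 5% DMEM. Medium then replaced with fresh 5% DMEM containing 3 or 6 µg/mL compound (from 1 mg/mL DMSO stocks) for 72 h. Surviving trypsinized cells Coulter-counted; percent inhibition versus DMSO control.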

Assay [2] is described as follows: In vitro percent inhibition of […] murine endothelial cell proliferation garnered from C57BL/6 mice infected with ectotropic virus at 6 ug/mL. In kind it is functional. The following applies: Mus musculus. In a few lines: as §1

On to `O=C(/C=C/c1c(Cl)cccc1Cl)c1ccccc1`, for which, in assay [1], at 3 µg/mL the inhibition was 92.9%. Moreover, the inhibition at 6 µg/mL in assay [2] was 97.5%.

On to `Cc1ccc(C(=O)/C=C/c2c(Cl)cccc2Cl)cc1`, for which the inhibition at 3 µg/mL in assay [1] came to 98.2%. In assay [2], this molecule had an inhibition at 6 µg/mL of 98.1%.

With `COc1cc(/C=C2\CCC/C(=C\c3ccc(O)c(OC)c3)C2=O)ccc1O` [CYCLOVALONE], the inhibition at 3 µg/mL in assay [1] was 90.1%. Also, the inhibition at 6 µg/mL in assay [2] was 96%.

As for `O=C1/C(=C/c2ccccc2)CCC/C1=C\c1ccccc1` [2,6-DIBENZYLIDENECYCLOHEXANONE], testing at 3 µg/mL in assay [1] gave an inhibition of 94.4%. This molecule also gave an inhibition at 6 µg/mL in assay [2] of 97.7%.

On to `O=C(/C=C/c1c(Cl)cccc1Cl)/C=C/c1c(Cl)cccc1Cl`, for which at 3 µg/mL the inhibition in assay [1] was 87.1%. Moreover, at 6 µg/mL the inhibition in assay [2] was 90.4%.

Take `O=C(/C=C/c1ccccc1)c1ccccc1` [CHALCONE]: in assay [1], 3 µg/mL produced 92.8% inhibition. Further, the inhibition at 6 µg/mL in assay [2] was found to be 94.4%.

In the case of `O=C(/C=C/c1ccccc1)c1ccc2ccccc2c1`, in assay [1], the inhibition at 3 µg/mL was 92.2%. For the same molecule, in assay [2], at 6 µg/mL the inhibition was 94.7%.

In the case of `O=C1/C(=C/c2ccccn2)CCC/C1=C\c1ccccn1`, in assay [1], at 3 µg/mL the inhibition was 92.9%. This molecule also had an inhibition at 6 µg/mL in assay [2] of 96.7%.

In the case of `O=C(/C=C/c1ccccc1)/C=C/c1ccccc1`, the inhibition at 3 µg/mL in assay [1] worked out at 96.6%. The same molecule returned an inhibition at 6 µg/mL in assay [2] of 97.7%.

`O=C(/C=C/c1ccccn1)c1ccccc1` [WR-190433]: in assay [1], testing at 3 µg/mL gave an inhibition of 89.1%. In addition, testing at 6 µg/mL in assay [2] gave an inhibition of 96.9%.

In general, inhibition refers to the relative decrease from the control value, in per cent.
